The test system of data set [1] is SK-OV-3. Description: Cytotoxicity against human SKOV3 cells after 72 hrs. The format is functional, cell-based. The settings on record: SK-OV-3, 72 h. The gist of the method:
(§1)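 Cells (ATCC) were exposed in log-phase growth for 72 h to compound across 10 µM to 10 nM in RPMI with 10% FCS, 4 mM glutamine, penicillin/streptomycin and fungizone, at 37 °C under 5% CO2. Viability was read as ATP from viable cells by luminescence kit. IC50 is the dose cutting ATP release by 50%.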

The subject of data set [2] is BXPC-3. Description: Cytotoxicity against human BxPC3 cells after 72 hrs. The settings on record: BXPC-3, 72 h. The class given is functional, cell-based. The method, boiled down:
as §1

The nature of data set [3]: Cytotoxicity against human Namalwa cells after 72 hrs. The format is functional, cell-based. The settings on record: NAMALVA. The gist of the method:
as §1

Data set [4] in a line: Inhibition of topoisomerase by kinetoplast DNA decatenation assay at 100 uM.
In data set [5] the test system is A549. Description: Cytotoxicity against human A549 cells after 72 hrs. The settings on record: A549, 72 h. The class given is functional, cell-based. The method, boiled down: as §1
The subject of data set [6] is MCF7. In words: Cytotoxicity against human MCF7 cells after 72 hrs. The class given is functional, cell-based. The settings on record: MCF7, 72 h. The gist of the method:
as §1

For data set [7], the target named is DNA topoisomerase 2-alpha (Homo sapiens, UniProt P11388). In words: Inhibition of topoisomerase 2 mediated DNA relaxation.
Data set [8] deals with LoVo. Description: Cytotoxicity against human LoVo cells after 72 hrs. The class given is functional, cell-based. The gist of the method:
as §1

The test system of data set [9] is A549. In words: Cell cycle arrest in human A549 cells by accumulation at S phase after 48 hrs by flow cytometry. The format is functional, cell-based. The method, boiled down:
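A549 cells were seeded at 1.3 × 10^4 cells/cm², then drug-treated. They were stained with propidium iodide and read by flow cytometry on the […] channel. G1, S and G2/M fractions were obtained by deconvolution.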

Data set [10] has as its system Mus musculus. Description: Toxicity in P388 cells xenografted mouse at 10 to 20 mg/kg, ip for 4 days. The class given is organism-based. On the set-up: dose 10-20 mg/kg, route intraperitoneal. The following applies: in vivo, 96 h. The gist of the method: (§2)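 Compounds were given ip at 10 or 20 mg/kg per injection, once daily for 4 days. Antitumor activity and toxicity were both recorded.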

Data set [11] is described as follows: Cytotoxicity against human HL60/MX2 cells. The format is functional, cell-based.
Data set [12] is described as follows: Displacement of ethidium bromide from DNA.
Data set [13] in a line: Inhibition of topoisomerase by kinetoplast DNA decatenation assay.
The subject of data set [14] is CCRF-CEM. In words: Cytotoxicity against human CEM cells. The class given is functional, cell-based. The method, boiled down:
as §1

Data set [15] deals with P388. In words: Antitumor activity in mouse P388 cells xenografted mouse at 10 mg/kg, ip for 4 days. On the set-up: dose 10 mg/kg. The class given is functional, organism-based. The method, boiled down:
as §2

The subject of data set [16] is V79. In words: Effect on DNA damage in Chinese hamster V79 cells at 10 uM after 1 hr by comet assay relative to control. The format is functional, cell-based. The following applies: Cricetulus griseus. The gist of the method: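 Cells were treated for 1 h at 10 µM. Controls carried 1% DMSO, matching the drug samples. Strand breaks were scored by comet assay, with representative photomicrographs (10×) of each full slide.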

Data set [17] addresses T1, DNA topoisomerase 1 (Homo sapiens, UniProt P11387).
T1 sequence (P11387 whole entry): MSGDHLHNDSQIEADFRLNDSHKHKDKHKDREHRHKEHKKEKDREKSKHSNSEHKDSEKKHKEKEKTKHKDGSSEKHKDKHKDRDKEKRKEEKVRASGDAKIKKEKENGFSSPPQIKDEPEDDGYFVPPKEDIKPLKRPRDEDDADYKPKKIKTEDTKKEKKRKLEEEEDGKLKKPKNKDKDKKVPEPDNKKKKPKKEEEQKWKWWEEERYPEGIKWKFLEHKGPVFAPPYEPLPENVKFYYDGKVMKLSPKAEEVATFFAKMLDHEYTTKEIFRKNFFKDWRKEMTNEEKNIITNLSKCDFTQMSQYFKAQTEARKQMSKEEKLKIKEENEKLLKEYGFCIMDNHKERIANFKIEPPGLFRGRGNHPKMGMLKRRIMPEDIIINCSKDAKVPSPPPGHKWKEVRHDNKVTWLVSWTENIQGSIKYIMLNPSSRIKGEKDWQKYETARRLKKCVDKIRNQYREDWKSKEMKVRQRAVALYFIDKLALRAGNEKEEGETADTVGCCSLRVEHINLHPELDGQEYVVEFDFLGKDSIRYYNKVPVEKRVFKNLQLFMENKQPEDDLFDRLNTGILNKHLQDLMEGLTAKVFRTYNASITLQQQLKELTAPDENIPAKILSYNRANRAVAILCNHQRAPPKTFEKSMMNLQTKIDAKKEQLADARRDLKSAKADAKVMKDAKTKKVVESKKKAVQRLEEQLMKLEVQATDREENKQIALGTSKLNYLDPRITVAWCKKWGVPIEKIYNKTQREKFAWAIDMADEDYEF
In words: Inhibition of topoisomerase 1-mediated DNA relaxation. The method, boiled down: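 Supercoiled plasmid DNA (200 ng) was incubated 20 min at 37 °C with the minimum purified topoisomerase I needed for full relaxation, with or without drug at 1, 3.2, 10 or 100 µM. The reaction was stopped with SDS–proteinase K, and products were resolved by agarose gel electrophoresis.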

In data set [18] the test system is P388. In words: Antitumor activity in mouse P388 leukemia model at 20 mg/kg, ip for 4 days. The format is functional, organism-based. On the set-up: dose 20 mg/kg. The method, boiled down:
as §2

A short description of data set [19]: Displacement of Hoechst 33258 from DNA.
In data set [20] the test system is CEM/C2. In words: Cytotoxicity against human topoisomerase 1 mutant CEM/C2 cells. The format is functional, cell-based. The method, boiled down: as §1
Data set [21] relates to HL-60. Description: Cytotoxicity against human HL60 cells. The class given is functional, cell-based.

The source made the active and inactive calls. No cut-off for these calls is given here.

Sequence of DNA topoisomerase 2-alpha (P11388 whole entry): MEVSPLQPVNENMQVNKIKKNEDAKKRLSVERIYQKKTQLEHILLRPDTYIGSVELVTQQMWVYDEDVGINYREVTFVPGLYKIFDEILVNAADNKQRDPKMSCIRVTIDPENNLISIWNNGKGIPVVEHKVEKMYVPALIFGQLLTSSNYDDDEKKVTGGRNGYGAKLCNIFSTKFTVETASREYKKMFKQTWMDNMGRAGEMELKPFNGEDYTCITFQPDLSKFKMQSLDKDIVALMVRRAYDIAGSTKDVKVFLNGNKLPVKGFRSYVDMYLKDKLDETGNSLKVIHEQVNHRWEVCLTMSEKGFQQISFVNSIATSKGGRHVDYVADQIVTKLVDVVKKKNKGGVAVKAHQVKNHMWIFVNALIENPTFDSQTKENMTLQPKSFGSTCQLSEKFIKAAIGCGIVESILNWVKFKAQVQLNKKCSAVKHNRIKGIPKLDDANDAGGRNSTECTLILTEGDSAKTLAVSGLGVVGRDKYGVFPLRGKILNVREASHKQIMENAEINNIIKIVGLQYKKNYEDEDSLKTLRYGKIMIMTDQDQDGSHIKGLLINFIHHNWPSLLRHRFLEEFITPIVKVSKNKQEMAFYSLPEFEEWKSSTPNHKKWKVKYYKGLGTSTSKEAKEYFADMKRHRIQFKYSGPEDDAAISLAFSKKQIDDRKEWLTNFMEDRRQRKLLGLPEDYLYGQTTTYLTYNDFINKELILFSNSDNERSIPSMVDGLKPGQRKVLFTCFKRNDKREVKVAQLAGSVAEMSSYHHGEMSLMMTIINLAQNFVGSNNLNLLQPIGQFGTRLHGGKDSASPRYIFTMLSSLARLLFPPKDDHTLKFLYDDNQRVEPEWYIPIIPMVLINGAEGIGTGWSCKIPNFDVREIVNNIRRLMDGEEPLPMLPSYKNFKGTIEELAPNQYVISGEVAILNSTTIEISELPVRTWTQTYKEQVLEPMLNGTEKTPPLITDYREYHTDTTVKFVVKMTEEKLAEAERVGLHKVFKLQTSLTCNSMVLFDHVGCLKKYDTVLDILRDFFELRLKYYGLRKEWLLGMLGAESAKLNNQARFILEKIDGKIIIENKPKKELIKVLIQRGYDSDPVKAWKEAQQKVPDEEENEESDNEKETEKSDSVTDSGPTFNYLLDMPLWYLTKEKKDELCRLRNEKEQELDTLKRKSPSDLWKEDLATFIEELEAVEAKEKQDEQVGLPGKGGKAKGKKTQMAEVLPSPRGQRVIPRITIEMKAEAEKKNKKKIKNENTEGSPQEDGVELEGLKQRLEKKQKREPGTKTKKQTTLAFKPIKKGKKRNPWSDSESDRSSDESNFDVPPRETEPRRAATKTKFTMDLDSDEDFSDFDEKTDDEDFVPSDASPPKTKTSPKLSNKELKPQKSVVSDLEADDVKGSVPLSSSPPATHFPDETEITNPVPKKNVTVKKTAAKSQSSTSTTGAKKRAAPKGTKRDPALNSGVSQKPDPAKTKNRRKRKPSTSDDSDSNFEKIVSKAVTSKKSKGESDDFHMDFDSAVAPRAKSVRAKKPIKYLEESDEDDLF

Turning to `NCCc1c(C2(c3c[nH]c4ccccc34)NCCc3c2[nH]c2ccccc32)[nH]c2ccccc12` (stereo not given) [BENGACARBOLINE], the IC50 – broadly, the concentration needed to halve the response being measured – was > 10 µM in [1]; 10 µM in data set [2]; > 10 µM in data set [3]; 7.1 µM in data set [5]; 8.6 µM in data set [6]; > 100 µM in data set [7]. The same molecule gave a half-inhibitory concentration (IC50) in data set [8] of 9.9 µM. In addition, the result in [4] was inactive. In addition, the result in [9] was Active.
Consider `NCCc1c(C(c2[nH]c3cc(Br)ccc3c2CCNC(=O)C(F)(F)F)c2c[nH]c3ccccc23)[nH]c2cc(Br)ccc12` (stereo not given), for which the half-maximal inhibitory concentration (IC50) in data set [1] was 6.5 µM; in data set [2], 5.1 µM; in data set [11] it was 10 µM; in [3], 5.4 µM; in data set [13], 20 µM; in [14], 5.5 µM. Besides, the IC50 in [17] was 8 µM; in [5] it was 4.6 µM; in [6], 4.2 µM; in [20], 5.6 µM; in [21], 8.8 µM; in data set [7], 13 µM. This molecule also registered an IC50 in data set [8] of 5 µM. Besides, the Activity result in data set [10] was “Non-toxic”; in data set [15] it was “Non-toxic”; in [18], “Non-toxic”; in [9] it was “Dose-dependent effect”. In addition, the result in data set [12] and in data set [19] was inactive. Besides, the outcome in data set [16] was Active.
As to `NCCc1c(C(c2[nH]c3cc(Br)ccc3c2CCNC(=O)C(F)(F)F)c2cn(S(=O)(=O)c3ccccc3)c3ccccc23)[nH]c2cc(Br)ccc12` (stereo not given), the IC50 in [1] turned out to be 6.5 µM; in [2] it was 3.6 µM; in data set [3], 3.5 µM; in [13], 20 µM; in [17] it was 9 µM; in data set [5], 5 µM. Further, the IC50 in data set [6] stood at 4.9 µM; in data set [7], 19 µM; in data set [8], 4.5 µM. The Activity result in data set [10] is “Non-toxic”; in data set [15] it was “Non-toxic”; in [18], “Non-toxic”; in data set [9], “Dose-dependent effect”. Besides, the outcome in [12] and in data set [19] was inactive. Further, in data set [16], the result was Active.
